Measurements as given in ChEMBL document CHEMBL1795214, “Discovery of novel xanthone derivatives as xanthine oxidase inhibitors” (Bioorg Med Chem Lett, 2011).

Each molecule was assayed against T1, Xanthine dehydrogenase/oxidase (Bos taurus, UniProt P80457) (assay: Inhibition of bovine Xanthine oxidase assessed as reduction in uric acid level at 10 ug/ml by spectrophotometry). Conditions: cattle.
Procedure, shortened: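 Single-concentration screen at 10 μg/mL. XO activity was followed spectrophotometrically as uric acid formation at 293 nm and reported as percent inhibition. Below 60% inhibition at this concentration was recorded as not active.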

T1 sequence (P80457 whole entry): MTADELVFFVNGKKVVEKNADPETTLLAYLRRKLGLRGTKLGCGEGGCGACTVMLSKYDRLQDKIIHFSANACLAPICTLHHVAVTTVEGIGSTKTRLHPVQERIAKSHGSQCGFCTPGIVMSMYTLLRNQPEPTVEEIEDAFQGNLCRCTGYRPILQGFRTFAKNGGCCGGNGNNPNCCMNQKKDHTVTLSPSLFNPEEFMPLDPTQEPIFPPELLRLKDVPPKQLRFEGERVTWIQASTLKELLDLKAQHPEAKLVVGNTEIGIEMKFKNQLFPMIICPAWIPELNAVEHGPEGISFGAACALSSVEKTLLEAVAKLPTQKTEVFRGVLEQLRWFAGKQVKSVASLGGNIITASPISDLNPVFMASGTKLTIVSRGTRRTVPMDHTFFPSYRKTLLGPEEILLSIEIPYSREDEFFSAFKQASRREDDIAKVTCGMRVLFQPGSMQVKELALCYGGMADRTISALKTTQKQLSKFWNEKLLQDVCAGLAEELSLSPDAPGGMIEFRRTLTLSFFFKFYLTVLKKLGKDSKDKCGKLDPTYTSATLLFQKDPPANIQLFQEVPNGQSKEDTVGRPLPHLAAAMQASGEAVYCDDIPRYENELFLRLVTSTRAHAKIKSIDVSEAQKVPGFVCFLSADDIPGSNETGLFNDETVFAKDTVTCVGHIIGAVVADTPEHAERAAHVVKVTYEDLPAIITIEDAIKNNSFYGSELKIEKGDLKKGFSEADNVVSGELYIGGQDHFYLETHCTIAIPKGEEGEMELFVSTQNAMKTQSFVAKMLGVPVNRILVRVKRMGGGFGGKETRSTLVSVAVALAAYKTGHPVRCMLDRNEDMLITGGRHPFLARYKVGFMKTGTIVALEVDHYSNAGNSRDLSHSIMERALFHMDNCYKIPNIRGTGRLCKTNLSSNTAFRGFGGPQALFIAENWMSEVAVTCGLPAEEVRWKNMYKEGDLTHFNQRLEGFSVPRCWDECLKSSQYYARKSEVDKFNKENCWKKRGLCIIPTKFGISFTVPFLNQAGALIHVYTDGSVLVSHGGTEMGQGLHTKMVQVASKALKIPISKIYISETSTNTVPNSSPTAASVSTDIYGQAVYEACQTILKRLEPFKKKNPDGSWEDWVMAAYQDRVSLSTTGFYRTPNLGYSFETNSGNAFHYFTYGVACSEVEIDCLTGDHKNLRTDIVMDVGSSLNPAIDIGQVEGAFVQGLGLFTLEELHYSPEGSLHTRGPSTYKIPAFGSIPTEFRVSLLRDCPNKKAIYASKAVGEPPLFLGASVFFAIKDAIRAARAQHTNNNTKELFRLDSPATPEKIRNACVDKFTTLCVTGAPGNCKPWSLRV

Row | inhibition at 10 µg/mL [%] | Compound
1 | < 60 | O=c1c2cc(O)c(O)cc2oc2cc(O)cc(OCc3ccccc3F)c12
2 | < 60 | O=c1c2cc(O)c(O)cc2oc2cc(O)cc(OCc3cccc(F)c3)c12
3 | < 60 | O=c1c2cc(O)c(O)cc2oc2cc(O)cc(OCc3ccc(F)cc3)c12
4 | < 60 | O=c1c2cc(O)c(O)cc2oc2cc(O)cc(OCc3cccc(Cl)c3)c12
5 | < 60 | O=c1c2cc(O)c(O)cc2oc2cc(O)cc(OCc3ccccc3Br)c12
6 | < 60 | O=c1c2cc(O)c(O)cc2oc2cc(O)cc(OCc3cccc(Br)c3)c12
7 | < 60 | O=c1c2cc(O)c(O)cc2oc2cc(O)cc(OCc3ccccc3[N+](=O)[O-])c12
8 | < 60 | O=c1c2cc(O)c(O)cc2oc2cc(O)cc(OCc3cccc([N+](=O)[O-])c3)c12
9 | < 60 | O=c1c2cc(O)c(O)cc2oc2cc(O)cc(OCc3ccc([N+](=O)[O-])cc3)c12
10 | < 60 | N#Cc1ccccc1COc1cc(O)cc2oc3cc(O)c(O)cc3c(=O)c12
11 | < 60 | N#Cc1cccc(COc2cc(O)cc3oc4cc(O)c(O)cc4c(=O)c23)c1
12 | < 60 | O=c1c2cc(O)c(O)cc2oc2cc(O)cc(OCc3ccc(Cl)cc3Cl)c12
13 | < 60 | O=c1c2cc(O)c(O)cc2oc2cc(O)cc(OCc3c(Cl)cccc3Cl)c12

Each molecule was assayed against T1, Xanthine dehydrogenase/oxidase (assay: Inhibition of bovine Xanthine oxidase assessed as reduction in uric acid level by spectrophotometry). Conditions: not given.

Row | IC50 [µM] | Compound
14 | 7.08 | Cc1ccccc1COc1cc(O)cc2oc3cc(O)c(O)cc3c(=O)c12
15 | 13.6 | Cc1cccc(COc2cc(O)cc3oc4cc(O)c(O)cc4c(=O)c23)c1
16 | 5.73 | Cc1ccc(COc2cc(O)cc3oc4cc(O)c(O)cc4c(=O)c23)cc1
17 | 6.41 | O=c1c2cc(O)c(O)cc2oc2cc(O)cc(OCc3ccccc3Cl)c12
18 | 4.7 | O=c1c2cc(O)c(O)cc2oc2cc(O)cc(OCc3ccc(Cl)cc3)c12
19 | 20.1 | O=c1c2cc(O)c(O)cc2oc2cc(O)cc(OCc3ccc(Br)cc3)c12
20 | 4.67 | N#Cc1ccc(COc2cc(O)cc3oc4cc(O)c(O)cc4c(=O)c23)cc1
